Measured values taken from ChEMBL document CHEMBL1129430, “Synthesis and transporter binding properties of 3 beta-(4'-alkyl-, 4'-alkenyl-, and 4'-alkynylphenyl)nortropane-2 beta-carboxylic acid methyl esters: serotonin transporter selective analogs” (J Med Chem, 1996).

Key:
[1] = biological target: Sodium-dependent dopamine transporter (Rattus norvegicus, UniProt P23977); experiment: Inhibition of [3H]WIN-35428 binding to the dopamine transporter in rat striata.
[2] = biological target: Norepinephrine transporter (Rattus norvegicus, UniProt Q9WTR4); experiment: Inhibition of [3H]nisoxetine binding to the norepinephrine transporter in rat midbrain.
Norepinephrine transporter, sequence (Q9WTR4 whole entry): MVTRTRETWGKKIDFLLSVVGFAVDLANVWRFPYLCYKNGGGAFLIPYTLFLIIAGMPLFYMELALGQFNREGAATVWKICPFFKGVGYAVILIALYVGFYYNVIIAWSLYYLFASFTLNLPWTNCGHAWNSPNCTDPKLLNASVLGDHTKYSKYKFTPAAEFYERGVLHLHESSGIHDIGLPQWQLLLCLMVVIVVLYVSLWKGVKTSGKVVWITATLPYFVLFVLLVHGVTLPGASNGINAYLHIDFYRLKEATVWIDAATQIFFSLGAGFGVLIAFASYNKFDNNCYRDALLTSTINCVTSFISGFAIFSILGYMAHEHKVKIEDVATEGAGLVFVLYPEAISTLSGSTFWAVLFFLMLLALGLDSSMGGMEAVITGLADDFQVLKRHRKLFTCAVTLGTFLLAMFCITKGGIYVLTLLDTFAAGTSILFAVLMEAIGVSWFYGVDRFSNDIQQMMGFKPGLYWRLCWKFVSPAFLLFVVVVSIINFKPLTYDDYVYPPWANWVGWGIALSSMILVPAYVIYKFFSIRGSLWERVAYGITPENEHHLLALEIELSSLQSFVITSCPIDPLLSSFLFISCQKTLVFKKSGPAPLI

[3] = biological target: Sodium-dependent serotonin transporter (Rattus norvegicus, UniProt P31652); experiment: Inhibition of [3H]paroxetine binding to serotonin transporter in rat frontal cortex; assay type: tissue-based
Sodium-dependent serotonin transporter, sequence (P31652 whole entry): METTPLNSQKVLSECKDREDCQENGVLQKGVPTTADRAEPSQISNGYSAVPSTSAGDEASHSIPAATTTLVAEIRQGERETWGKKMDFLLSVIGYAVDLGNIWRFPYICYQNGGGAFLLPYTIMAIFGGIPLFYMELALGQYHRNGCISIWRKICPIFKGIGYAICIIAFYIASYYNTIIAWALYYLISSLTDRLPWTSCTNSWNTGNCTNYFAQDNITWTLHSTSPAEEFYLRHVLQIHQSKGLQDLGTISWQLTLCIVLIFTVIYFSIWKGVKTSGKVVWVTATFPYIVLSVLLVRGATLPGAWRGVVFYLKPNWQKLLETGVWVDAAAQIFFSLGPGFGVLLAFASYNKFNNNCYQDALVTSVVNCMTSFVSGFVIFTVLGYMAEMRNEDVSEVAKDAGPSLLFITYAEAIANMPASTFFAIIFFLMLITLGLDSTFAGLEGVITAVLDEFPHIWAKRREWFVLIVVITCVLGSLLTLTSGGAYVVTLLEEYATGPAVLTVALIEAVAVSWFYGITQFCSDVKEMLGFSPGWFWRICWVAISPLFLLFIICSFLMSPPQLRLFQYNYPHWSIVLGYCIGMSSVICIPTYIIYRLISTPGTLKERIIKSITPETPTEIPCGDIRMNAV

[4] = biological target: Monoamine transporters; Norepinephrine & serotonin (Rattus norvegicus) (UniProt P31652+Q9WTR4); experiment: Selectivity for norepinephrine and serotonin transporters; assay type: protein assay
In short: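 The NE/5-HT IC50 ratio is derived from IC50 values from two binding assays in rat brain. One is [3H]nisoxetine binding in midbrain (NE transporter). The other is [3H]paroxetine binding in frontal cortex (5-HT transporter).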

[5] = biological target: Monoamine transporters; serotonin & dopamine (Rattus norvegicus) (UniProt P31652+P23977); experiment: Selectivity for dopamine and serotonin transporters; assay type: protein assay
Monoamine transporters; serotonin & dopamine (Rattus norvegicus), sequence (P23977 whole entry, looked up): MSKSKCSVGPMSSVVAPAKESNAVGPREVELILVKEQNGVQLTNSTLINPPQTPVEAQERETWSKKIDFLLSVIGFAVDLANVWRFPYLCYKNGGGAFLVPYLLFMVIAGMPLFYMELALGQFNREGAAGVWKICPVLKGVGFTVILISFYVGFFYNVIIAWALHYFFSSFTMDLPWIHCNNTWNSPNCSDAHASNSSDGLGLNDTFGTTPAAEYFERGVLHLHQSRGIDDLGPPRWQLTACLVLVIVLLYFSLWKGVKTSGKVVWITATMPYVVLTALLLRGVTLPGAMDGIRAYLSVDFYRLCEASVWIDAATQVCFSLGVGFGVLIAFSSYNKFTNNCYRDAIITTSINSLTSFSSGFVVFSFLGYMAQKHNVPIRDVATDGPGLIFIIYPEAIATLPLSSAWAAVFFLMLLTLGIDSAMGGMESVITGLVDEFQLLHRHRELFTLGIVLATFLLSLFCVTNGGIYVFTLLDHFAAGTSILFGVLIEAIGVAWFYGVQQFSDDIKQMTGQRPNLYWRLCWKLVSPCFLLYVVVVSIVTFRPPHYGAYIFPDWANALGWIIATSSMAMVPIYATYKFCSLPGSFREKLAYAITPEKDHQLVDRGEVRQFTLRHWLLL
Monoamine transporters; serotonin & dopamine (Rattus norvegicus), sequence (P31652 whole entry, looked up): as the sequence (P31652 whole entry) above

Sodium-dependent dopamine transporter, sequence (P23977 whole entry): as the sequence (P23977 whole entry, looked up) above

SMILES	IC50 [1] [nM]	IC50 [2] [nM]	IC50 [3] [nM]	Ratio [4]	Ratio [5]
C=CCc1ccc(C2CC3CCC(N3)C2C(=O)OC)cc1 (stereo not given)	56.5	89.7	6.2	15	9.1
COC(=O)C1C2CCC(CC1c1ccc(C(C)C)cc1)N2 (stereo not given)	320	–	–	21	–
CCc1ccc(C2CC3CCC(C2C(=O)OC)N3C)cc1 (stereo not given)	55	4030	–	142	1.9
CCCc1ccc(C2CC3CCC(C2C(=O)OC)N3C)cc1 (stereo not given)	68.5	3920	–	56	0.97
C=C(C)c1ccc(C2CC3CCC(N3)C2C(=O)OC)cc1 (stereo not given)	23	144	0.6	240	38
C#Cc1ccc(C2CC3CCC(C2C(=O)OC)N3C)cc1 (stereo not given)	1.2	83.2	4.4	19	0.27
COC(=O)C1C(c2ccc(C(C)C)cc2)CC2CCC1N2C (stereo not given)	597	75000	191	392	3.1
CCCc1ccc(C2CC3CCC(N3)C2C(=O)OC)cc1 (stereo not given)	212	532	26	21	8.2
CC#Cc1ccc(C2CC3CCC(C2C(=O)OC)N3C)cc1 (stereo not given)	2.37	820	–	52	0.15
C=CCc1ccc(C2CC3CCC(C2C(=O)OC)N3C)cc1 (stereo not given)	32.8	2480	28.4	87	1.16
COC(=O)[C@@H]1C2CCC(C[C@@H]1OC(=O)c1ccccc1)N2 (stereo not given in full)	206	139	127	1.1	1.6
CC#Cc1ccc(C2CC3CCC(N3)C2C(=O)OC)cc1 (stereo not given)	6.11	116	3.16	37	1.93
C/C=C\c1ccc(C2CC3CCC(C2C(=O)OC)N3C)cc1 (stereo not given)	15	2800	7.09	395	2.1
C/C=C/c1ccc(C2CC3CCC(N3)C2C(=O)OC)cc1 (trans isomer)	28.6	54	1.3	42	22
C=C(C)c1ccc(C2CC3CCC(C2C(=O)OC)N3C)cc1 (stereo not given)	14.1	1330	–	425	4.6
C=Cc1ccc(C2CC3CCC(N3)C2C(=O)OC)cc1 (stereo not given)	1.73	14.9	–	6.6	0.77
C=Cc1ccc(C2CC3CCC(C2C(=O)OC)N3C)cc1 (stereo not given)	1.24	78	9.5	8.2	0.13
C/C=C/c1ccc(C2CC3CCC(C2C(=O)OC)N3C)cc1 (stereo not given)	5.29	1590	–	140	0.46
C/C=C\c1ccc(C2CC3CCC(N3)C2C(=O)OC)cc1 (cis isomer)	31.6	147	1.15	128	28
CCc1ccc(C2CC3CCC(N3)C2C(=O)OC)cc1 (stereo not given)	49.9	122	–	15	6.1
C#Cc1ccc(C2CC3CCC(N3)C2C(=O)OC)cc1 (stereo not given)	1.24	21.8	1.59	13.7	0.78
